Many of the other results were omitted from the sample, so hits are more common in it than they were.
INS promoter act = TRM-6 insulin promoter activation. TRM-6 cells (human fetal islet line), insulin promoter eGFP reporter, imaging; plate-scaled: unstimulated 0, stimulated control 100. activation, % at 2 µM. 130,000 compounds, 0.81% hits. AID 1296;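 active means activation at 2 µM above a set limit, confirmed on inspection of the cell images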;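 further: share of cells whose green reporter signal exceeds an intensity cutoff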
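test system = TRM-6 insulin promoter–eGFP reporter cells | benchmarks = stimulated versus unstimulated wells as plate controls | read-out basis = percent cells above green-intensity threshold, converted to percent activation versus plate controls | detection = fixed-cell fluorescence microscopy, eGFP plus Hoechst | incubation = tamoxifen pre-incubation 15 h overnight, then compound exposure 48 h at 37 °C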
Of the large screens only hits and unclear results are named; the others gave an inactive call.

CCc1nc(N)c(C#N)c(-c2cccc3ccccc23)c1C	none
CCOc1ccc(NS(=O)(=O)c2ccc(NC(=S)NC(C)=O)cc2)cc1	none
COc1ccc(OC)c(S(=O)(=O)n2cnc3cc(C)c(C)cc32)c1	none
CCOC(=O)/C=c1\s/c(=C\c2c(OCC)ccc3ccccc23)c(=O)n1CC(=O)NCC1CCCO1 (stereo not given)	none
COC(=O)c1cccc(NC(=O)/C=C/c2ccc([N+](=O)[O-])cc2)c1	none
NS(=O)(=O)c1ccc(CCNC(=O)COC(=O)/C=C/c2ccccc2Cl)cc1	none
O=c1c2ccccc2nnn1CSc1nc2ccccc2c(=O)n1CCCO	none
Cc1ccc(-c2nc3ccccc3[nH]2)cc1NC(=S)NC(=O)c1ccccc1Br	none
O=C(NC1CCS(=O)(=O)C1)/C(=C\c1ccccc1)NC(=O)c1ccccc1 (stereo not given)	none
COc1ccc(C)cc1NC(=O)CSc1nnc(COc2ccc(Cl)cc2)n1Cc1ccco1	INS promoter act 142
Cc1ccc(OCCn2cnc3c(N)ncnc32)cc1	none
COc1cccc(NC(=O)N(CCCN2CCOCC2)C(C)c2cc3ccccc3o2)c1 (stereo not given)	none
CN(C)C=NC(=O)/C(C#N)=C/c1ccccc1	none
COc1ccc(C(=O)c2nc3c(n2O)CCCC3)cc1OC	none
COC(=O)c1ccc(NC(=O)COc2ccc(S(=O)(=O)NC(C)(C)C)cc2)cc1	INS promoter act 443
N#C/C(=C/c1ccc(N2CCCCC2)o1)C(=O)Nc1ccc(Cl)cc1	INS promoter act 270
Cc1ccc(NC(=O)COC(=O)CCC(=O)c2cccs2)cc1	none
CC(=O)/C(=C/c1ccc(N(C)C)cc1)C(=O)c1ccccc1	none
Cc1c(NS(=O)(=O)c2ccc(Br)s2)c(=O)n(-c2ccccc2)n1C	none
Cc1ccc(Cl)cc1NC(=O)CC(O)(C(F)(F)F)C(F)(F)F	none
COCCNC(=O)Cn1c(=O)n(CCCCCC(=O)NCc2ccc3c(c2)OCO3)c(=O)c2sccc21	none
CCc1nc(N)c(C#N)c(-c2ccc(OC)c(OC)c2)c1C	INS promoter act 83
CCOc1ccc(C2CC(=O)n3nc(C45CC6CC(CC(C6)C4)C5)nc3S2)cc1OC (stereo not given)	none
Cc1ccc(C(=O)CCC(=O)O)cc1	none
O=C(c1ccccc1-c1ccccc1)N1CCCC1	INS promoter act 520
Cc1cccc(NC(=S)NNC(=O)c2csc3c2CCC(C)C3)c1 (stereo not given)	none
COCCCNC(=O)c1ccc(-c2csc(C)n2)cc1	none
Cc1cc(C=O)c(C)n1-c1ccc(Cl)c(C(=O)O)c1	none
NS(=O)(=O)c1ccc(NC(=O)C2COc3ccccc3O2)cc1 (stereo not given)	none
CC12CN3CCN(CC(C3)C1(O)CN1CCOCC1)C2 (stereo not given)	none
Cc1cc(C)c(NC(=O)CSc2nccn2C)c(C)c1	none
CC1(C)CC(=O)c2cc(C(=O)N3CCCCC3)c(=O)n(-c3ccc(Cl)cc3)c2C1	INS promoter act 164
Cn1nc(C(=O)Nc2ccc(S(=O)(=O)N3CCCCC3)cc2)ccc1=O	none
CC(C)NC(=O)c1cc2ccccc2o1	none
O=C(NCc1ccccc1)c1cccc(Br)n1	none
Cc1ccc(S(=O)(=O)N2CCN(C(=O)CN3CCCCC3)C2C(C)C)cc1 (stereo not given)	none
CCOC(=O)c1ccccc1NCN1C(=O)CSC1=O	none
CCOC(=O)N1CCN(c2c(NCCN(C)Cc3ccccc3)c(=O)c2=O)CC1	none
CC(=O)c1cccc(N2C(=O)Nc3ccccc3N2O)c1	none
COc1ccccc1N1CCN(C(=O)C2CCN(S(=O)(=O)c3ccc(C)cc3)CC2)CC1	none
O=C(O)c1cc2c(ccc3ccccc32)[nH]1	none
Cc1ccc(C(=O)COC(=O)CNC(=O)c2cccs2)cc1C	none
Cn1c(=O)c2c(nc(CN3CCN(c4ccccc4F)CC3)n2CCCc2ccccc2)n(C)c1=O	none
CCc1ccc(NC(=O)Cc2ccc(OC)cc2)cc1	none
COc1ccc(CN2CC(C(=O)NCCC(C)C)CC2=O)cc1 (stereo not given)	none
O=C(O)c1cc(/C=N\O)ccc1OCc1ccccc1	none
CC(C)=CC(=O)OCC(=O)Nc1cccc([N+](=O)[O-])c1	none
O=C(CN1NS(=O)(=O)c2ccccc2C1=O)Nc1ccccc1OC(F)F	none
COc1ccc(NC2CC(=O)N(c3cccc(C)c3)C2=O)cc1 (stereo not given)	INS promoter act 600
CNC(=O)[C@@H]1C[C@H]1[C@@H](NC(=O)OCc1ccccc1)c1ccccc1	INS promoter act 255
O=C(OCc1cc2ccccc2[nH]c1=O)c1cccs1	none
CCOC(=O)CCCNc1ccc([N+](=O)[O-])cc1[N+](=O)[O-]	none
COCCCN(C(=S)Nc1cccc(Cl)c1)C(C)c1ccncc1 (stereo not given)	none
CSc1ccccc1C(=O)OCC(=O)NC1CCS(=O)(=O)C1 (stereo not given)	none
O=C(COC(=O)CCCNC(=O)c1ccc(Cl)cc1)NCc1ccccc1Cl	none
CCN1CC=C2C(C#N)=C(N)C(C#N)(C#N)[C@H](c3cccc(OC)c3OC)[C@H]2C1	INS promoter act 614
CCCCN(C)C1CCN(C(=S)Nc2ccc(OC)cc2)CC1	none
CCOC(=O)c1sc2nc(-c3cccnc3)ccc2c1N	none
COc1cccc(C2Nc3ccccc3C(=O)N2O)c1O (stereo not given)	none
O=C(/C=C/c1ccc([N+](=O)[O-])s1)N1CCCCC1	INS promoter act 328
